# Test results as given in ChEMBL document CHEMBL1165965, “Synthesis and structure-activity relationships of 1,2,3,4-tetrahydropyrido[2,3-b]pyrazines as potent and selective inhibitors of the anaplastic lymphoma kinase” (Bioorg Med Chem, 2010).
# Columns and labels:
# [1] = target: Microtubule-associated serine/threonine-protein kinase 1 (Homo sapiens) (UniProt Q9Y2H9); test: Inhibition of MAST1 at 1 uM
# [2] = system: Hepatocyte growth factor receptor (Homo sapiens), P08581 [M1250T]; test: Inhibition of MET M1250T mutant at 1 uM
# Chain of Hepatocyte growth factor receptor (Homo sapiens), P08581 [M1250T] (P08581 whole entry M1250T): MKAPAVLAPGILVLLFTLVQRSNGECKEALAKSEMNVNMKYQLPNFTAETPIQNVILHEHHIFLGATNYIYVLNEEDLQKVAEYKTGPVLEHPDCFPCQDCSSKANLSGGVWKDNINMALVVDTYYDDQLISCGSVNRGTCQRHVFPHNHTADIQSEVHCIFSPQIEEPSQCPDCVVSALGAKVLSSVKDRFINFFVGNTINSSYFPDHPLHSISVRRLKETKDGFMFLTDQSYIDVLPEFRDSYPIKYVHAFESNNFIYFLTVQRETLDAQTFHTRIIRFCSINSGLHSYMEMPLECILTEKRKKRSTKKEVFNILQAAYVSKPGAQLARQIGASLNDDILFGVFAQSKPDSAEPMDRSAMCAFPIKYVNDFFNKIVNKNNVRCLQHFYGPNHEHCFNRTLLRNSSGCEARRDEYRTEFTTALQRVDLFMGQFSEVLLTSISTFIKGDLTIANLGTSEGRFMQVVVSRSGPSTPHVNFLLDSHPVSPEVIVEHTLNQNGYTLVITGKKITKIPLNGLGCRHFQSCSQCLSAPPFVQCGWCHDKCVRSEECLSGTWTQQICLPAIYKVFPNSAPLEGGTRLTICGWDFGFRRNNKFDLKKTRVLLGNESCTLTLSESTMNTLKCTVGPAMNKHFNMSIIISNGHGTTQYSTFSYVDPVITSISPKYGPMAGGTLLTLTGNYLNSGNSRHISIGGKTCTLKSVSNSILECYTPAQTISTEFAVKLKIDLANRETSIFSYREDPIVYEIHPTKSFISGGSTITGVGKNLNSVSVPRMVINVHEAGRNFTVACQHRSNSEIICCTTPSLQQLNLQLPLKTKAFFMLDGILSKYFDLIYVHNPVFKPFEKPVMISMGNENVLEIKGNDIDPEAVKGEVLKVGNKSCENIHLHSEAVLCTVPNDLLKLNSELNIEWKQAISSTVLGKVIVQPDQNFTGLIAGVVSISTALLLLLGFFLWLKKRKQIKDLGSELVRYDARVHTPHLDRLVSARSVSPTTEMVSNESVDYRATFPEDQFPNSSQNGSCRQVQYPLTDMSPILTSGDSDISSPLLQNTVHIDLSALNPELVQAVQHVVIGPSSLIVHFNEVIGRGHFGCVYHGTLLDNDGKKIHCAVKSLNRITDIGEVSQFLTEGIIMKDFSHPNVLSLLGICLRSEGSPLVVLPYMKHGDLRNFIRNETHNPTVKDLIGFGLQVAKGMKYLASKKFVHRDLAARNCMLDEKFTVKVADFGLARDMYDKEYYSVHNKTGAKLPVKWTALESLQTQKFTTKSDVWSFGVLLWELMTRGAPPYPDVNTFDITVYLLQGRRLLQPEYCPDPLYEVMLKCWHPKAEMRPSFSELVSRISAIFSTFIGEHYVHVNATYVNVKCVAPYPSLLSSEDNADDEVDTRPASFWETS
# [3] = target: Serine/threonine-protein kinase Nek6 (Homo sapiens) (UniProt Q9HC98); test: Inhibition of NEK6 at 1 uM
# [4] = target: T1, Phosphatidylinositol 3-kinase C2 domain-containing subunit gamma (Homo sapiens) (UniProt O75747); test: Inhibition of PIK3C2G at 1 uM
# T1 sequence (whole entry): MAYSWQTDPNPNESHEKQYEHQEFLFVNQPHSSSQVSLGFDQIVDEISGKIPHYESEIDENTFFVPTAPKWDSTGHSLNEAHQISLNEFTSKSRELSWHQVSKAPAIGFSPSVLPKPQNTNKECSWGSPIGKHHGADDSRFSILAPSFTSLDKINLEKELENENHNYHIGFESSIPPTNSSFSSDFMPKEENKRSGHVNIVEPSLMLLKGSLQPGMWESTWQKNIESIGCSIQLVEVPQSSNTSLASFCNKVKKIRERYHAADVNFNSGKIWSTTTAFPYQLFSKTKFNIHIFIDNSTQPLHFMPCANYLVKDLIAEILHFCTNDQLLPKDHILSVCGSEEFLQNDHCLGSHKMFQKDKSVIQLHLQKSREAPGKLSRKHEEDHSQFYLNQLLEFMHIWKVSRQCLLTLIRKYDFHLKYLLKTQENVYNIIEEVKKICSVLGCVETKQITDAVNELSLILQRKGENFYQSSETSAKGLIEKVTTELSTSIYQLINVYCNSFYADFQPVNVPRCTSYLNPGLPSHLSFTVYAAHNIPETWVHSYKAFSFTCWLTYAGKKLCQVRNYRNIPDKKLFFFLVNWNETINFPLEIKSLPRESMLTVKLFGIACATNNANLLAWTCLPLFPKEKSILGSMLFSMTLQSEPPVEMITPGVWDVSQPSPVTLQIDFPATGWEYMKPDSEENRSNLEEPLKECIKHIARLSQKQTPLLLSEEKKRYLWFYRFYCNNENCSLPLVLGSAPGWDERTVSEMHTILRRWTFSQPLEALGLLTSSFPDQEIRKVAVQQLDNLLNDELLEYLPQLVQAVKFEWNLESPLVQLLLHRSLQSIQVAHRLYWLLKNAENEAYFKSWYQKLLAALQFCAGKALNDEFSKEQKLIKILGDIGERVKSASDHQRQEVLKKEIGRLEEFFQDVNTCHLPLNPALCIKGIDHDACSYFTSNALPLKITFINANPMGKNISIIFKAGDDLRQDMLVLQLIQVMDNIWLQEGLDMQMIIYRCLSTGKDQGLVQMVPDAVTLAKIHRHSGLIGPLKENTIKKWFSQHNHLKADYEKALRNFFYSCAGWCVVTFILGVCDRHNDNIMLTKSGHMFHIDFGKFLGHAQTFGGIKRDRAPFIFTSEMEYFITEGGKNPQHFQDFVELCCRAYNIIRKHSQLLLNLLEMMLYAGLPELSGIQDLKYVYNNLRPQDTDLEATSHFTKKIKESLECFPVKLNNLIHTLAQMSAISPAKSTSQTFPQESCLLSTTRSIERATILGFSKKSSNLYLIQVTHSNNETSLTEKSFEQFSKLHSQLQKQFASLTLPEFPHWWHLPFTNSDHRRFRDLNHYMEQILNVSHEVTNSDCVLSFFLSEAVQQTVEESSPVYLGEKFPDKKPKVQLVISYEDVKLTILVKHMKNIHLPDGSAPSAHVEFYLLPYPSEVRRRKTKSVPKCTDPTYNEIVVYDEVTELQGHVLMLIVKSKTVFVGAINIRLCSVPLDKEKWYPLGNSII
# [5] = target: TGF-beta receptor type-2 (Homo sapiens) (UniProt P37173); test: Inhibition of TGFBR2 at 1 uM
# Chain of TGF-beta receptor type-2 (Homo sapiens) (P37173 whole entry): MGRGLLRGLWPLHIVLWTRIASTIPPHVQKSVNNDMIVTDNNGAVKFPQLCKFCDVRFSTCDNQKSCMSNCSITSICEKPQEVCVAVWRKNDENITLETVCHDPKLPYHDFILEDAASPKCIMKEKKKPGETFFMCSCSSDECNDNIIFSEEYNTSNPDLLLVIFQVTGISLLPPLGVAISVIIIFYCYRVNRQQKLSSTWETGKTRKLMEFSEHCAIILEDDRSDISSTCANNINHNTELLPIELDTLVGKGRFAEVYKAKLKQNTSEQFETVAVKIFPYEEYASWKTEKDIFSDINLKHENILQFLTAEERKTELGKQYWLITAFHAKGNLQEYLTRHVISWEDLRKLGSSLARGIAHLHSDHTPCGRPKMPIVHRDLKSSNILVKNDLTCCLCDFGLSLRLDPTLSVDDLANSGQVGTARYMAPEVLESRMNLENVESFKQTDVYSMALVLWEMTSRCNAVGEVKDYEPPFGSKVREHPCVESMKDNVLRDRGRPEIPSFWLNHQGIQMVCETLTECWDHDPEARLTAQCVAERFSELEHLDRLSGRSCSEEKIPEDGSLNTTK
# [6] = target: T2, Serine/threonine-protein kinase ULK1 (Homo sapiens) (UniProt O75385); test: Inhibition of ULK1 at 1 uM
# T2 sequence (whole entry): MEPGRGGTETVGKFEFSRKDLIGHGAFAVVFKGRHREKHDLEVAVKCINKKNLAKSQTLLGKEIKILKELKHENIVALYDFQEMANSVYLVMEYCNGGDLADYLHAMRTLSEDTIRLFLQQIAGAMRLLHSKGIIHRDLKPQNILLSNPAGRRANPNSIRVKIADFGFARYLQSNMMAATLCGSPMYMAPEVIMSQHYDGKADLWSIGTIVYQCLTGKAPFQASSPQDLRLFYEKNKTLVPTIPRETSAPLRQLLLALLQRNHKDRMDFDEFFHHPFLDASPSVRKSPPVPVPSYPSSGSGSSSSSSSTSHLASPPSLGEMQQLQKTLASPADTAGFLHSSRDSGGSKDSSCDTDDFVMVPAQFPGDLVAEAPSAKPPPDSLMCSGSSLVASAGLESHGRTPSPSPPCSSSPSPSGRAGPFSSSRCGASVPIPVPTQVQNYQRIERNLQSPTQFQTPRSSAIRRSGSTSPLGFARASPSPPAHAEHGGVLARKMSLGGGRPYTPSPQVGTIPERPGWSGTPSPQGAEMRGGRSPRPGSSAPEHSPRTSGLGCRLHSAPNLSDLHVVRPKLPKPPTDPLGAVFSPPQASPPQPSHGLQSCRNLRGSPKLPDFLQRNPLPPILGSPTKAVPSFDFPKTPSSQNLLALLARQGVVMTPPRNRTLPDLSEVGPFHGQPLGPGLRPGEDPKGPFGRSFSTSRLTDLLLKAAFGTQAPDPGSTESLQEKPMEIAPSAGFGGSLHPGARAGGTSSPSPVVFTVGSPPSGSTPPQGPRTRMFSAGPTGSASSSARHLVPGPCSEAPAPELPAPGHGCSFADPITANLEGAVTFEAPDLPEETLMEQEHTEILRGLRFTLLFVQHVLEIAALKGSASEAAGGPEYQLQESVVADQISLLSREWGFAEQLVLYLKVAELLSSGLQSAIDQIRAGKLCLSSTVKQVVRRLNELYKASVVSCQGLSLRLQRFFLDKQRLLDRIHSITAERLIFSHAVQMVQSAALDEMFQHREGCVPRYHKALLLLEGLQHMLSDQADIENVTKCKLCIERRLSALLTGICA
# [7] = target: Mitogen-activated protein kinase kinase kinase 20 (Homo sapiens) (UniProt Q9NYL2); test: Inhibition of ZAK at 1 uM
# [8] = target: Activin receptor type-1-like (Homo sapiens) (UniProt P37023); test: Inhibition of ACVRL1 at 1 uM
# Chain of Activin receptor type-1-like (Homo sapiens) (P37023 whole entry): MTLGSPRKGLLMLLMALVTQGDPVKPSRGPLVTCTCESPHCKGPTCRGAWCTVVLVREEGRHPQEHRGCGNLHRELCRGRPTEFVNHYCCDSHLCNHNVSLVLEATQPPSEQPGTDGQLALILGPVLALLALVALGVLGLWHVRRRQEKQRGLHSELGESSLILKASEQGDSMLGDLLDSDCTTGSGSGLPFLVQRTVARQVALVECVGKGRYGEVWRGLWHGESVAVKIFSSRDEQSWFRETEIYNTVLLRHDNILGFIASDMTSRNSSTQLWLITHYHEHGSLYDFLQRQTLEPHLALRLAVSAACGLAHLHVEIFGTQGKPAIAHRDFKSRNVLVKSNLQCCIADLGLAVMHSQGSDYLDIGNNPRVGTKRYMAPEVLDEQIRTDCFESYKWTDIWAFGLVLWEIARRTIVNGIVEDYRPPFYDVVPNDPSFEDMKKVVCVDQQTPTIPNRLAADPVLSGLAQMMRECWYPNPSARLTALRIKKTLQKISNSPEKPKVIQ
# Procedure, shortened: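 Ambit KINOMEscan screen at a single concentration across a 250–400 kinase panel, recorded as percent inhibition. Selectivity was expressed as S(90), the fraction of kinases inhibited >90%.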
# [9] = target: Mitogen-activated protein kinase 7 (Homo sapiens) (UniProt Q13164); test: Inhibition of ERK5 at 1 uM
# Chain of Mitogen-activated protein kinase 7 (Homo sapiens) (Q13164 2-816 limits assumed): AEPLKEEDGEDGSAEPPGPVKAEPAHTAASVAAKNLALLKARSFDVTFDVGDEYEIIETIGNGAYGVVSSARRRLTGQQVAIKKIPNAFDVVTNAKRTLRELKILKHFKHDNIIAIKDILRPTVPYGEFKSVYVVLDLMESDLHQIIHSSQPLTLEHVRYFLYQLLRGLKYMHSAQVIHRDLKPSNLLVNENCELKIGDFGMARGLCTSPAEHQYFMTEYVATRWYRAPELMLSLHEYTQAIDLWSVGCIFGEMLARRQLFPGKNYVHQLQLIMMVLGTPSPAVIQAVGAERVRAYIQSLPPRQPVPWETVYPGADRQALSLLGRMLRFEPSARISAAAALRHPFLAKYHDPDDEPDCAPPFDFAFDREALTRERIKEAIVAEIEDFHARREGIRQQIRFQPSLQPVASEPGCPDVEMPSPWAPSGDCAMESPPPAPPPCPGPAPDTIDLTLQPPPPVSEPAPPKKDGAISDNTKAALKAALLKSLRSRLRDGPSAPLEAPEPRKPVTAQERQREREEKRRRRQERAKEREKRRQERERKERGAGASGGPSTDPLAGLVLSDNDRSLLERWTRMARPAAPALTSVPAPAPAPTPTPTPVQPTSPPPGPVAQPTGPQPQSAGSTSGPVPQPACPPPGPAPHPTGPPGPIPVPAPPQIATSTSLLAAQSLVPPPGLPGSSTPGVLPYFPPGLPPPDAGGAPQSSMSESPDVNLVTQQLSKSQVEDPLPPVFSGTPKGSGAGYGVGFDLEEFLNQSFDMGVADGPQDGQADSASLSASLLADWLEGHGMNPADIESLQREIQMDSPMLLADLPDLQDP
# Chain of Microtubule-associated serine/threonine-protein kinase 1 (Homo sapiens) (Q9Y2H9 whole entry, looked up): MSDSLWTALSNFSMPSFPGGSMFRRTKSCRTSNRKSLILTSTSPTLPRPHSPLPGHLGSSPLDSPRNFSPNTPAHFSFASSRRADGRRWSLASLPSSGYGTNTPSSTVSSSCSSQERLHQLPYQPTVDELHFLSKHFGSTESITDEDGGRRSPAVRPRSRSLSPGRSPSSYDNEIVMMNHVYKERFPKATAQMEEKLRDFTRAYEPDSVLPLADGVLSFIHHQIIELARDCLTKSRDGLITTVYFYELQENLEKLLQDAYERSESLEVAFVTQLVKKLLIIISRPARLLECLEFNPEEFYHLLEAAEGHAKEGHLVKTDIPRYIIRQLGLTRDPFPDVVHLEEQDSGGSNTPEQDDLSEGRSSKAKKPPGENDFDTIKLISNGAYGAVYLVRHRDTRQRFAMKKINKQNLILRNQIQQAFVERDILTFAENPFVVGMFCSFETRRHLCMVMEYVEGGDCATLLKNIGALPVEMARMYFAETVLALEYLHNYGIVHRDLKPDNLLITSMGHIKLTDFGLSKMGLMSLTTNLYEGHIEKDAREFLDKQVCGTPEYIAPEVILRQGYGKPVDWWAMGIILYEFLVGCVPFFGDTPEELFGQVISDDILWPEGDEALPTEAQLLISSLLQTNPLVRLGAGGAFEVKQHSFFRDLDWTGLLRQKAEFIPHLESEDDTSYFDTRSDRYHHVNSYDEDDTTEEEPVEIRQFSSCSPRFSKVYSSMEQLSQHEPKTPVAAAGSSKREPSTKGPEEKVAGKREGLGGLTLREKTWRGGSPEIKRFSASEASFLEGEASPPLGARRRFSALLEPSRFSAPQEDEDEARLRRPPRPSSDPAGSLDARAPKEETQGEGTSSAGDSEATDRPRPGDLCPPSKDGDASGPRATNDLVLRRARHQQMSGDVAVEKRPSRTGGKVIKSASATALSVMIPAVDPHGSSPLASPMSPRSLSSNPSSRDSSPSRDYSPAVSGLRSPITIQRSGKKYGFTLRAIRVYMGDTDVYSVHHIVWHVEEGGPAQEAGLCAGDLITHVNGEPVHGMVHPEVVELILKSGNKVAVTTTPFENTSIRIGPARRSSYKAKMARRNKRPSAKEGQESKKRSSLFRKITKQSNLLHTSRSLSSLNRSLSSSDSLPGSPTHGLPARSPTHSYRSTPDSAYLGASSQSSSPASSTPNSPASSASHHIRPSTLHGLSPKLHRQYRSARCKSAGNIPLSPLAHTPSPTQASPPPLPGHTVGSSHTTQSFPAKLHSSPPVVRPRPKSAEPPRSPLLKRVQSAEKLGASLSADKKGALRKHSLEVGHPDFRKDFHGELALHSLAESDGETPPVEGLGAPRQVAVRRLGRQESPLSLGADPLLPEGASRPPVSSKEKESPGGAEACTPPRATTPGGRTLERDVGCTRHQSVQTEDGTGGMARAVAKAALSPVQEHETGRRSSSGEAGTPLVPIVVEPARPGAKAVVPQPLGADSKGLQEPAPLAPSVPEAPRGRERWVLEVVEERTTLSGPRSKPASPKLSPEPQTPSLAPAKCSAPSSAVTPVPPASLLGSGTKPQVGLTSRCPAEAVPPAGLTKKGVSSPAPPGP
Structure (SMILES),inhibition [1],inhibition [2],inhibition [3],inhibition [4],inhibition [5],inhibition [6],inhibition [7],inhibition [8],inhibition [9]
CN1CCN(c2ccc(-c3cnc4c(c3)N(Cc3cc(F)ccc3F)CCN4)cn2)CC1,< 50%,< 50%,< 50%,< 50%,< 50%,< 50%,< 50%,< 50%,< 50%
CC(=O)N1CCN(c2cc(-c3cnc4c(c3)N(Cc3cc(Cl)ccc3C(F)(F)F)CCN4)ccn2)CC1,< 50%,< 50%,< 50%,< 50%,< 50%,< 50%,< 50%,< 50%,< 50%
CN1CCN(c2ccc(-c3cnc4c(c3)N(Cc3c(F)ccc(F)c3Cl)CCN4)cn2)CC1,< 50%,82%,< 50%,< 50%,< 50%,< 50%,< 50%,< 50%,< 50%
FC(F)(F)c1ccc(Cl)cc1CN1CCNc2ncc(-c3ccnc(N4CCNCC4)c3)cc21,< 50%,86%,< 50%,< 50%,< 50%,< 50%,< 50%,< 50%,< 50%
CN1CCN(c2ccc(-c3cnc4c(c3)N(Cc3cc(Cl)ccc3Cl)CCN4)cn2)CC1,< 50%,< 50%,< 50%,< 50%,< 50%,< 50%,< 50%,< 50%,< 50%
O=C(c1ccc(-c2cnc3c(c2)N(Cc2cc(Cl)ccc2C(F)(F)F)CCN3)cc1)N1CCC(N2CCCC2)CC1,,,< 50%,,< 50%,,,< 50%,
O=C(O)c1ccc(-c2cnc3c(c2)N(Cc2cc(Cl)ccc2C(F)(F)F)CCN3)cc1,,,< 50%,,< 50%,,,< 50%,
CN1CCN(c2ccc(-c3cnc4c(c3)N(Cc3cc(Cl)ccc3C(F)(F)F)CCN4)cn2)CC1,< 50%,< 50%,< 50%,< 50%,< 50%,< 50%,< 50%,< 50%,< 50%
O=C(c1ccc(-c2cnc3c(c2)N(Cc2cc(Cl)ccc2C(F)(F)F)CCN3)cc1)N1CCCCC1,,,< 50%,,< 50%,,,< 50%,
COC1CCN(C(=O)c2ccc(-c3cnc4c(c3)N(Cc3cc(Cl)ccc3C(F)(F)F)CCN4)cc2)CC1,,,< 50%,,< 50%,,,< 50%,
